# ChEMBL document CHEMBL1811788, “Chaxamycins A-D, bioactive ansamycins from a hyper-arid desert Streptomyces sp” (2011)
# Experiments:
# [1] = test system: Staphylococcus aureus; experiment: Antibacterial activity against scottish methicillin-resistant Staphylococcus aureus isolate 124 isolated from patient open wound after 18 hrs by microtiter plate reader assay; type: functional; details: isolate 124, 18 h
# In short: (§1)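 S. aureus grown in Müller-Hinton broth to early stationary phase, diluted to OD650 = 0.0005. Broth microdilution in triplicate, with at least two independent cultures per strain. Test compound (32–0.016 μg/mL) and rifampicin control (0.03–0.001 μg/mL) dissolved in DMSO (up to 0.63%). Incubated 18 h at 37 °C, growth read at OD620. MIC taken as lowest concentration showing no growth versus MH broth control.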
# [2] = test system: Staphylococcus aureus; experiment: Antibacterial activity against scottish methicillin-resistant Staphylococcus aureus isolate 161 (PF161) isolated from patient thigh abscess after 18 hrs by microtiter plate reader assay; type: functional; details: isolate 161, Thigh muscle; in short: as §1
# [3] = test system: Staphylococcus aureus; experiment: Antibacterial activity against epidemic methicillin-resistant Staphylococcus aureus isolate 15 isolated from patient urine infection after 18 hrs by microtiter plate reader assay; type: functional; details: isolate 15, Urine; in short: as §1
# [4] = test system: Escherichia coli; experiment: Antibacterial activity against Escherichia coli ATCC 25922 by agar diffusion method with regression line analysis
# [5] = test system: Staphylococcus aureus; experiment: Antibacterial activity against scottish methicillin-resistant Staphylococcus aureus isolate 161 (PF161d) isolated from patient buttock abscess after 18 hrs by microtiter plate reader assay; type: functional; details: isolate 161, 18 h; in short: as §1
# [6] = test system: Staphylococcus aureus; experiment: Antibacterial activity against Staphylococcus aureus ATCC 25923 after 18 hrs by microtiter plate reader assay; type: functional; details: ATCC 25923, 18 h
# [7] = test system: Staphylococcus aureus; experiment: Antibacterial activity against scottish methicillin-resistant Staphylococcus aureus isolate 105 isolated from patient toe wound after 18 hrs by microtiter plate reader assay; type: functional; details: isolate 105, 18 h; in short: as §1
# [8] = test system: Staphylococcus aureus; experiment: Antibacterial activity against Staphylococcus aureus RN4220 after 18 hrs by microtiter plate reader assay; type: functional; details: RN4220, 18 h; in short: as §1
# [9] = test system: Staphylococcus aureus; experiment: Antibacterial activity against scottish methicillin-resistant Staphylococcus aureus isolate 106 isolated from patient nasal swab after 18 hrs by microtiter plate reader assay; type: functional; details: isolate 106, 18 h; in short: as §1
# [10] = test system: Staphylococcus aureus; experiment: Antibacterial activity against scottish methicillin-resistant Staphylococcus aureus isolate 116 isolated from patient knee abscess after 18 hrs by microtiter plate reader assay; type: functional; details: isolate 116, Knee; in short: as §1
# [11] = test system: Staphylococcus aureus; experiment: Antibacterial activity against scottish methicillin-resistant Staphylococcus aureus isolate 126 isolated from patient nasal swab after 18 hrs by microtiter plate reader assay; type: functional; details: isolate 126, 18 h; in short: as §1
# [12] = test system: Staphylococcus aureus; experiment: Antibacterial activity against scottish methicillin-resistant Staphylococcus aureus […] isolated from patient arm cellulitis after 18 hrs by microtiter plate reader assay; type: functional; details: isolate 153, 18 h; in short: as §1
# [13] = test system: Staphylococcus aureus; experiment: Antibacterial activity against epidemic methicillin-resistant Staphylococcus aureus isolate 16 isolated from patient graft wound after 18 hrs by microtiter plate reader assay; type: functional; details: isolate 16, 18 h; in short: as §1
Compound,MIC [1] [µg/mL],MIC [2] [µg/mL],MIC [3] [µg/mL],MIC [4] [µg/mL],MIC [5] [µg/mL],MIC [6] [µg/mL],MIC [7] [µg/mL],MIC [8] [µg/mL],MIC [9] [µg/mL],MIC [10] [µg/mL],MIC [11] [µg/mL],MIC [12] [µg/mL],MIC [13] [µg/mL]
CC(=O)O[C@H]1[C@H](C)[C@H](O)[C@H](C)[C@@H](O)[C@@H](C)/C=C/C=C\C(=O)NC2=C(C)C(=O)c3c(c(O)c(C)c4c3[C@H](O)[C@](C)(O/C=C/[C@H](O)[C@H]1C)O4)C2=O [CHAXAMYCIN D],0.13,0.13,0.06,1.21,0.25,0.05,0.13,0.06,0.25,0.13,0.13,0.25,> 32
CO[C@H]1/C=C/O[C@@]2(C)Oc3c(C)c(O)c4c(O)c(c(/C=N/N5CCN(C)CC5)c(O)c4c3C2=O)NC(=O)/C(C)=C\C=C\[C@H](C)[C@H](O)[C@@H](C)[C@@H](O)[C@@H](C)[C@H](OC(C)=O)[C@@H]1C [RIFAMPIN],,,0.002,,,,0.002,0.002,0.004,0.002,,,4
